The target in the assay is CK2α catalytic subunit. Briefly: SPR. The class given is binding, human. The conditions noted are these: for kd (s^−1) × 10^−3: SPR BIAcoreX, CK2α coupled to CM5 chip, 25 °C, HBS pH 7.4, Langmuir 1:1 model; for association constant ka (as printed in text): SPR, binding to CK2α, unit not given. An outline of the steps:
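Recombinant human CK2α, expressed in E. coli, amine-coupled to a CM5 chip (1600 RU). Mouse NBD1 analyte, wild type or ΔF508, at 15 μM, flowed at 10 μL/min, 25 °C, in HBS (10 mM Hepes pH 7.4, 150 mM NaCl, 3 mM EDTA, 0.005% P20). Blank-surface response subtracted; rate constants fitted to a 1:1 binding model.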

B1: NBD1 ΔF508: purified ΔF508 mutated recombinant murine NBD1 of CFTR (spanning sequence 389−673) (protein)
chain: TTGIIMENVTAFWEEGFGELLEKVQQSNGDRKHSSDENNVSFSHLCLVGNPVLKNINLNIEKGEMLAITGSTGSGKTSLLMLILGELEASEGIIKHSGRVSFCSQFSWIMPGTIKENIIGVSYDEYRYKSVVKACQLQQDITKFAEQDNTVLGEGGVTLSGGQRARISLARAVYKDADLYLLDSPFGYLDVFTEEQVFESCVCKLMANKTRILVTSKMEHLRKADKILILHQGSSYFYGTFSELQSLRPDFSSKLMGYDTFDQFTEERRSSILTETLRRFSVDD
With B1, the “kd (s^−1) × 10^−3” value was 0.0877 s^−1 × 10^−3 and the “association constant ka (as printed in text)” value is 0.96 × 10^3.

B2: NBD1 wt: purified wild-type recombinant murine NBD1 of CFTR (spanning sequence 389−673) (protein)
chain: TTGIIMENVTAFWEEGFGELLEKVQQSNGDRKHSSDENNVSFSHLCLVGNPVLKNINLNIEKGEMLAITGSTGSGKTSLLMLILGELEASEGIIKHSGRVSFCSQFSWIMPGTIKENIIFGVSYDEYRYKSVVKACQLQQDITKFAEQDNTVLGEGGVTLSGGQRARISLARAVYKDADLYLLDSPFGYLDVFTEEQVFESCVCKLMANKTRILVTSKMEHLRKADKILILHQGSSYFYGTFSELQSLRPDFSSKLMGYDTFDQFTEERRSSILTETLRRFSVDD
Consider B2, for which the “kd (s^−1) × 10^−3” value was 0.335 s^−1 × 10^−3 and the “association constant ka (as printed in text)” value was 0.135 × 10^3.

Source of the values: publication PMC2774623 (Biochemistry, 2008).
